Laboratory results reported in ChEMBL document CHEMBL4699416, “Allocolchicinoids bearing a Michael acceptor fragment for possible irreversible binding of tubulin” (RSC Med Chem, 2020).
Activity calls are given as the source filed them. No cut-off for these calls is given here.

How the values were obtained:
HEK293 = test: Cytotoxicity against human HEK293 cells assessed as inhibition of cell growth incubated for 72 hrs by MTT assay; type: functional, cell-based; settings: HEK293, 72 h
In short: (§1)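 Cells in DMEM with 10% FCS, seeded 24 h before assay at 3 × 10^5 cells per mL and incubated overnight. DMSO stocks (20 mM) diluted to 20 μM–0.1 nM and added to cells for 72 h, with untreated controls. MTT added for the last 6 h, formazan dissolved in DMSO, OD read at 540 nm.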

BXPC-3 = test: Cytotoxicity against human BxPC-3 cells assessed as inhibition of cell growth incubated for 72 hrs by MTT assay; type: functional, cell-based; settings: BXPC-3, 72 h; in short: as §1
HaCaT = test: Cytotoxicity against human HaCaT cells assessed as inhibition of cell growth incubated for 72 hrs by MTT assay; type: functional, cell-based; in short: as §1
COLO357 [1] = test: Cytotoxicity against human COLO-357 cells assessed as inhibition of cell growth incubated for 72 hrs by MTT assay; type: functional, cell-based; settings: COLO357, 72 h; in short: as §1
COLO357 [2] = test: Induction of cell cycle arrest in human COLO357 cells assessed as G1 phase at 5 uM incubated for 72 hrs by propidium iodide staining based flow cytometry analysis (reference value: 91.1 %); type: functional
COLO357 [3] = test: Induction of cell cycle arrest in human COLO357 cells assessed as G2/M phase at 5 uM incubated for 72 hrs by propidium iodide staining based flow cytometry analysis (reference value: 7.2 %); type: functional
[4] = Toxicity in iv dosed C57BL/6 mouse assessed as lethal dose measured after 40 to 48 hrs; type: organism-based; settings: in vivo, time 40-48 hrs; for LD50: C57BL/6, mouse; for LD100: mouse
In short: (§2)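 Acute toxicity in C57BL/6 mice, 6–8 weeks old, 10 per group. Each mouse got one intravenous dose of 4, 7, 10 or 13 mg kg–1. The dose range was set in preliminary experiments. Signs of toxicity (ruffled fur, poor mobility, lower body temperature) and lethality were recorded at 24 h and 48 h after injection. Survivors at 48 h were followed for 1 week. LD50 and LD100 were derived.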

COLO357 [5] = test: Induction of apoptosis in human COLO357 cells at 5 uM incubated for 72 hrs by propidium iodide staining based flow cytometry analysis (reference value: 0.3 %); type: functional
COLO357 [6] = test: Induction of mitotic arrest in human COLO357 cells assessed as disruption of mitotic spindle arrangement at 5 uM incubated for 72 hrs by immunofluorescence based confocal microscopic analysis; type: functional, cell-based
In short: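 COLO-357 cells (10^5 per coverslip) grown overnight, then exposed to 5 μM in complete medium for 72 h. Fixed in 1% paraformaldehyde and permeabilized with 0.1% Triton X100 in PBS. Stained with anti-β-tubulin antibody and AlexaFluor555 anti-mouse IgG, nuclei with Hoechst 33342, then imaged by confocal microscopy.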

[7] = Induction of cell cycle arrest in […] L929 cells assessed as G2/M phase at 5 uM incubated for 72 hrs by propidium iodide staining based flow cytometry analysis (reference value: 8 %); type: functional
[8] = Induction of apoptosis in […] L929 cells at 5 uM incubated for 72 hrs by propidium iodide staining based flow cytometry analysis (reference value: 1.2 %); type: functional
[9] = Induction of cell cycle arrest in […] L929 cells assessed as G1 phase at 5 uM incubated for 72 hrs by propidium iodide staining based flow cytometry analysis (reference value: 91 %); type: functional
[10] = Inhibition of lamb brain tubulin polymerization assessed as reduction in microtubule formation incubated for 40 mins by spectrophotometric analysis; type: tissue-based, Ovis aries
[11] = Toxicity in iv dosed C57BL/6 mouse assessed as lethal dose measured after 24 hrs; type: organism-based; settings: in vivo; in short: as §2

Row | SMILES | IC50 (HEK293) [nM] | IC50 (BXPC-3) [nM] | IC50 (HaCaT) [nM] | IC50 (COLO357 [1]) [nM] | further results
1 | C=CC(=O)OCC(=O)N[C@H]1CCc2cc(OC)c(OC)c(OC)c2-c2ccc(C(=O)OC)cc21 | 16 | 16 | 16 | 16 | 
2 | C/C=C/C=C/C(=O)OCC(=O)N[C@H]1CCc2cc(OC)c(OC)c(OC)c2-c2cc3cc(COC(C)=O)oc3cc21 | 3 | 16 | 0.6 | 16 | 
3 | C/C=C/C(=O)OCC(=O)N[C@H]1CCc2cc(OC)c(OC)c(OC)c2-c2ccc(C(=O)OC)cc21 | 3 | 16 | 3 | 16 | Activity (COLO357 [2]): 32%; Activity (COLO357 [3]): 60%; LD50 [4]: 6.5 mg/kg; LD100 [4]: 9.8 mg/kg; Activity (COLO357 [5]): 9.3%; Activity (COLO357 [6]): Active
4 | COC(=O)c1ccc2c(c1)[C@@H](NC(=O)CNC(=O)/C=C/C(F)(F)F)CCc1cc(OC)c(OC)c(OC)c1-2 | 80 | 16 | 16 | 80 | 
5 | C=CC(=O)NCC(=O)N[C@H]1CCc2cc(OC)c(OC)c(OC)c2-c2ccc(C(=O)OC)cc21 | 400 | 80 | 80 | 400 | 
6 | COC(=O)c1ccc2c(c1)[C@@H](NC(=O)COC(=O)CC(C)SC[C@@H](NC(C)=O)C(=O)OC)CCc1cc(OC)c(OC)c(OC)c1-2 (mixture of isomers) | 16 | 16 | 16 | 80 | 
7 | COc1cc2c(c(OC)c1OC)-c1ccc(OC)c(=O)cc1[C@@H](NC(C)=O)CC2 [COLCHICINE] | 16 | 16 | 3 | 16 | Activity [7]: 74%; Activity [8]: 3%; Activity (COLO357 [2]): 33%; Activity (COLO357 [3]): 61%; Activity [9]: 30%; LD50 [4]: 8.5 mg/kg; LD100 [4]: 10.9 mg/kg; Activity (COLO357 [5]): 10%; Activity (COLO357 [6]): Active
8 | C/C=C/C=C/C(=O)NCC(=O)N[C@H]1CCc2cc(OC)c(OC)c(OC)c2-c2ccc(C(=O)OC)cc21 | 16 | 3 | 3 | 16 | 
9 | C/C=C/C=C/C(=O)OCC(=O)N[C@H]1CCc2cc(OC)c(OC)c(OC)c2-c2ccc(C(=O)OC)cc21 | 3 | 3 | 0.6 | 3 | Activity [7]: 61%; Activity [8]: 5.6%; Activity [9]: 40%; IC50 [10]: 6780 nM; LD50 at 24 h ([11]; C57BL/6, mouse): 6.1 mg/kg; LD100 ([11]; mouse, 24 h): 8.4 mg/kg; Activity (COLO357 [6]): Active
10 | COC(=O)c1ccc2c(c1)[C@@H](NC(=O)COC(=O)C=C(C)C)CCc1cc(OC)c(OC)c(OC)c1-2 | 16 | 3 | 3 | 16 | 
11 | COC(=O)c1ccc2c(c1)[C@@H](NC(=O)COC(=O)/C=C/C(F)(F)F)CCc1cc(OC)c(OC)c(OC)c1-2 | 16 | 16 | 16 | 16 | 
12 | C/C=C/C(=O)NCC(=O)N[C@H]1CCc2cc(OC)c(OC)c(OC)c2-c2ccc(C(=O)OC)cc21 | 80 | 80 | 80 | 80 | 
13 | C/C=C/C=C/C(=O)NCC(=O)N[C@H]1CCc2cc(OC)c(OC)c(OC)c2-c2cc3cc(CO)oc3cc21 | 400 | 400 | 400 | 400 | 
14 | COC(=O)c1ccc2c(c1)[C@@H](NC(=O)CNC(=O)C=C(C)C)CCc1cc(OC)c(OC)c(OC)c1-2 | 16 | 16 | 16 | 80 | 
